Data taken from ChEMBL document CHEMBL1938269, “Synthesis and biological evaluation of 7-O-modified oroxylin A derivatives” (Bioorg Med Chem Lett, 2012).
Activity calls are given as the source filed them. The calls are words filed in the database; no cut-off is given here.

Legend:
HCT-116 [1] = experiment: Antiproliferative activity against human HCT116 cells after 48 hrs by MTT assay; assay type: functional, cell-based; conditions: HCT-116, 48 h
[2] = Antiproliferative activity against human BCG823 cells after 48 hrs by MTT assay; assay type: functional, cell-based; conditions: BCG823, 48 h
HepG2 [3] = experiment: Antiproliferative activity against human HepG2 cells after 48 hrs by MTT assay; assay type: functional, cell-based; conditions: HepG2, 48 h
[4] = Ratio of oroxylin A IC50 to compound IC50 for human BCG823 cells; assay type: functional
HCT-116 [5] = experiment: Ratio of oroxylin A IC50 to compound IC50 for human HCT116 cells; assay type: functional
HepG2 [6] = experiment: Ratio of oroxylin A IC50 to compound IC50 for human HepG2 cells; assay type: functional
HepG2 [7] = experiment: Induction of apoptosis in human HepG2 cells assessed as late apoptotic cells at 2 uM after 72 hrs by annexin-V FITC and PI staining based flow cytometry (reference value: 1.4 +/- 0.0%); assay type: functional
HepG2 [8] = experiment: Induction of apoptosis in human HepG2 cells assessed as early apoptotic cells at 2 uM after 72 hrs by annexin-V FITC and PI staining based flow cytometry (reference value: 1.4 +/- 0.1%); assay type: functional
HepG2 [9] = experiment: Induction of apoptosis in human HepG2 cells assessed as viable cells at 4 uM after 72 hrs by annexin-V FITC and PI staining based flow cytometry (reference value: 94.5 +/- 0.6%); assay type: functional; conditions: HepG2, 72 h, read-out: Activity
HepG2 [10] = experiment: Induction of apoptosis in human HepG2 cells assessed as non-viable necrotic cells at 1 uM after 72 hrs by annexin-V FITC and PI staining based flow cytometry (reference value: 2.7 +/- 0.1%); assay type: functional
HepG2 [11] = experiment: Induction of apoptosis in human HepG2 cells assessed as non-viable necrotic cells at 2 uM after 72 hrs by annexin-V FITC and PI staining based flow cytometry (reference value: 2.7 +/- 0.1%); assay type: functional
HepG2 [12] = experiment: Induction of apoptosis in human HepG2 cells assessed as chromatin congregation and karyopyknosis at 1 to 4 uM after 72 hrs by DAPI staining-based fluorescent microscopy; assay type: functional, cell-based
In short: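 HepG2 cells exposed for 72 h, with untreated cells as control. Nuclei were stained with DAPI and viewed by fluorescence microscopy at 400×. Apoptotic cells were scored by chromatin congregation and karyopyknosis, seen as bright nuclear fluorescence. Arrows mark apoptotic cells.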

HepG2 [13] = experiment: Induction of apoptosis in human HepG2 cells assessed as early apoptotic cells at 4 uM after 72 hrs by annexin-V FITC and PI staining based flow cytometry (reference value: 1.4 +/- 0.1%); assay type: functional
HepG2 [14] = experiment: Induction of apoptosis in human HepG2 cells assessed as early apoptotic cells at 1 uM after 72 hrs by annexin-V FITC and PI staining based flow cytometry (reference value: 1.4 +/- 0.1%); assay type: functional
HepG2 [15] = experiment: Induction of apoptosis in human HepG2 cells assessed as viable cells at 2 uM after 72 hrs by annexin-V FITC and PI staining based flow cytometry (reference value: 94.5 +/- 0.6%); assay type: functional; conditions: HepG2, 72 h, read-out: Activity
HepG2 [16] = experiment: Induction of apoptosis in human HepG2 cells assessed as late apoptotic cells at 4 uM after 72 hrs by annexin-V FITC and PI staining based flow cytometry (reference value: 1.4 +/- 0.0%); assay type: functional
HepG2 [17] = experiment: Induction of apoptosis in human HepG2 cells assessed as non-viable necrotic cells at 4 uM after 72 hrs by annexin-V FITC and PI staining based flow cytometry (reference value: 2.7 +/- 0.1%); assay type: functional
HepG2 [18] = experiment: Induction of apoptosis in human HepG2 cells assessed as late apoptotic cells at 1 uM after 72 hrs by annexin-V FITC and PI staining based flow cytometry (reference value: 1.4 +/- 0.0%); assay type: functional
HepG2 [19] = experiment: Induction of apoptosis in human HepG2 cells assessed as viable cells at 1 uM after 72 hrs by annexin-V FITC and PI staining based flow cytometry (reference value: 94.5 +/- 0.6%); assay type: functional; conditions: HepG2, 72 h, read-out: Activity

Row | Structure (SMILES) | IC50 (HCT-116 [1]) | IC50 [2] | IC50 (HepG2 [3]) | also measured
1 | COc1c(OCCN2CCOCC2)cc2oc(-c3ccccc3)cc(=O)c2c1O | 56.3 µM | 38.2 µM | 67.6 µM | 
2 | COc1c(OCCCCN2CCCC2)cc2oc(-c3ccccc3)cc(=O)c2c1O | 1.4 µM | 9.5 µM | 4.7 µM | Ratio IC50 [4]: 5; Ratio IC50 (HCT-116 [5]): 5; Ratio IC50 (HepG2 [6]): 5
3 | COc1c(OCCCCN2CCN(C)CC2)cc2oc(-c3ccccc3)cc(=O)c2c1O | 12.5 µM | 35.8 µM | 27.2 µM | 
4 | COc1c(OCCN2CCN(C)CC2)cc2oc(-c3ccccc3)cc(=O)c2c1O | 54.9 µM | 20.5 µM | 15.4 µM | 
5 | COc1c(OCCCN2CCOCC2)cc2oc(-c3ccccc3)cc(=O)c2c1O | 52.4 µM | 41.6 µM | 74.8 µM | 
6 | COc1c(OCCCCN2CCCCC2)cc2oc(-c3ccccc3)cc(=O)c2c1O | 3 µM | 6.6 µM | 2.4 µM | Activity (HepG2 [7]): 3.5%; Activity (HepG2 [8]): 6.5%; viability at 4 µM (HepG2 [9]): 30.6%; Activity (HepG2 [10]): 5.8%; Activity (HepG2 [11]): 2.7%; Activity (HepG2 [12]): Active; Activity (HepG2 [13]): 14%; Activity (HepG2 [14]): 3.4%; viability at 2 µM (HepG2 [15]): 87.2%; Activity (HepG2 [16]): 17.9%; Activity (HepG2 [17]): 37.5%; Activity (HepG2 [18]): 1.9%; Ratio IC50 [4]: 5; viability at 1 µM (HepG2 [19]): 88.9%; Ratio IC50 (HCT-116 [5]): 5; Ratio IC50 (HepG2 [6]): 5
7 | COc1c(OCCCN2CCN(C)CC2)cc2oc(-c3ccccc3)cc(=O)c2c1O | 42.5 µM | 42.3 µM | 30.4 µM | 
8 | COc1c(O)cc2oc(-c3ccccc3)cc(=O)c2c1O [OROXYLIN A] | 33.9 µM | 25.5 µM | 22.7 µM | 
9 | COc1c(OCCN2CCCCC2)cc2oc(-c3ccccc3)cc(=O)c2c1O | 21.1 µM | 26.9 µM | 17.1 µM | 
10 | COc1c(OCCCCN2CCOCC2)cc2oc(-c3ccccc3)cc(=O)c2c1O | 32.4 µM | 26.8 µM | 50.6 µM | 
11 | CCN(CC)CCCCOc1cc2oc(-c3ccccc3)cc(=O)c2c(O)c1OC | 5.1 µM | 6.3 µM | 6.6 µM | Ratio IC50 [4]: 5; Ratio IC50 (HCT-116 [5]): 5; Ratio IC50 (HepG2 [6]): 5
12 | CCN(CC)CCOc1cc2oc(-c3ccccc3)cc(=O)c2c(O)c1OC | 39.6 µM | 13 µM | 12 µM | 
13 | COc1c(OCCCN2CCCC2)cc2oc(-c3ccccc3)cc(=O)c2c1O | 26.6 µM | 12 µM | 20.5 µM | 
14 | COc1c(OCCCN2CCCCC2)cc2oc(-c3ccccc3)cc(=O)c2c1O | 22.1 µM | 9.7 µM | 6.8 µM | 
15 | COc1c(OCCN2CCCC2)cc2oc(-c3ccccc3)cc(=O)c2c1O | 23.4 µM | 22.7 µM | 9.7 µM | 
16 | CCN(CC)CCCOc1cc2oc(-c3ccccc3)cc(=O)c2c(O)c1OC | 23.4 µM | 3.5 µM | 18 µM | 
